Screening results (PubChem)
KLF5 inh = KLF5 expression inhibitors, primary screen, DLD-1 cells, luminescence. DLD-1 KLF5 promoter-luciferase reporter. inhibition, % at 5 µM. 0.23% of 290,000 active. AID 1700, 2009;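 active means inhibition above a per-plate limit of that plate's mean compound inhibition plus 3 SD, cut at about 60% in these data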;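 further: 0% = DMSO wells and 100% = LY294002 at 200 µM; higher means less KLF5 promoter-driven luciferase light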
A1 inh = caspase 3/7 activation in MEF A1-2A-BIM cells, primary screen, A1 inhibitor project, cell-based, luminescence, HTS; Caspase-Glo 3/7 luminescence, 3 h; percent of clofoctol response, vehicle zero; caspase activation, % (no concentration beside the values); 0.066% of 330,000 active; AID 2462, 2010;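 active means over half of replicate activation scores above 10%, or exactly half above 10 with the replicate mean above 10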
T cruzi repl = inhibitors of intracellular T. cruzi growth, primary screen, luminescence, NIH3T3 host cells; AID 1885, 2009; inhibition, % (test concentration not listed); 1.4% of 300,000 active; T. cruzi beta-gal in NIH3T3, 90 h;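 active means mean inhibition across valid replicates above about 55%, limit read from the data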;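 further: signal also drops with host cell toxicity which is not excluded here; 0% = plate median of DMSO wells and 100% = zero luminescence signal; higher percent means less beta-gal luminescence so fewer parasites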
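Material: NIH/3T3 host cells with β-galactosidase reporter T. cruzi; Input: 5,000 host fibroblasts per well; Medium: DMEM, 2% fetal bovine serum; Compound: 50 nL DMSO compound solution per well; Schedule: 3 h host attachment, then at least 90 h co-culture; Detection: luminescent β-galactosidase signal after 60 min lysis.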
Beta cell apopt = inhibitors of cytokine-induced beta cell apoptosis, primary screen, luminescence | INS-1E cytokine-induced death, ATP luminescence, 48 h; percent of positive-control rescue, neutral wells zero | protection from apoptosis, % (no concentration beside the values) | 0.8% of 300,000 active;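 active means Every replicate reaches about 75%, or at least half do and their mean reaches it too, limit read from the data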;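 further: 0% = cytokine-treated negative control wells and 100% = positive control rescue; higher means more ATP so stronger rescue from cytokine killing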
HIF act = HIF pathway transcriptional activators, primary screen, cell-based, U2OS HRE-luciferase, luminescence. U2OS HRE-luciferase reporter; normalized: DMSO 0%, desferrioxamine 100%. activation, % at 7.5 µM (by protocol). 0.32% of 300,000 active. AID 1910, 2009;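 active means mean activation of at least 10% of the iron chelator positive control signal, with at least half of replicates also reaching 10%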
An asterisk follows results filed as active; ? = inconclusive; . = no result shown. Only some compounds are listed: those with a hit (about 2.3% of all), similar ones and a draw of the others.

SMILES	KLF5 inh	A1 inh	T cruzi repl	Beta cell apopt	HIF act
COc1cc2c(cc1OC)C(C1C(=O)CC(C)(C)CC1=O)N(C(=O)CCl)CC2 (stereo unspecified)	-26	0	-13	2	0
O=C(NN1CCOCC1)c1ccc(Cl)cc1[N+](=O)[O-]	-43	1	3	0	0
COc1ccc(S(=O)(=O)NCC(c2cccnc2)N2CCN(C)CC2)cc1C (stereo unspecified)	15	0	35	-4	0
CC(=O)Nc1ccc(/C(C)=N/Nc2nc(Nc3ccccc3)nc(N3CCOCC3)n2)cc1	-22	4	67*	-7	1
CCC1CCCCN1C(=O)c1cc(COc2ccc3ncccc3c2)on1 (stereo unspecified)	0	0	35	113*	1
CN1CCc2c(sc3nc(SCC(N)=O)n(-c4ccccc4)c(=O)c23)C1	-1	0	16	-2	0
CCc1cc(C(=O)N/N=C/c2ccc(O)cc2O)c2ccccc2n1	61	0	33	93*	29*
CN(C)CCCN(C(=O)/C=C/c1cccs1)c1nc2c(F)cccc2s1	-13	.	56*	.	-1
COCc1c(Br)c(C)nc(OCC(=O)N/N=C/c2cc(C)n(-c3ccc([N+](=O)[O-])cc3)c2C)c1C#N	-12	0	63*	-4	0
O=C(Nn1c(COc2ccccc2)nc2ccccc2c1=O)C(Cl)(Cl)Cl	-24	0	-9	-3	2
O=C(O)CCCC(=O)Nc1ccc(C(=O)NCc2cccnc2)cc1	-16	0	-1	101*	0
COc1cccc(Nc2nc(N)nc(CCl)n2)c1	20	0	69*	-11	1
COc1ccccc1C1c2[nH]c3ccccc3c2CCN1Cc1cnc(C)s1 (stereo unspecified)	-14	.	12	.	0
C=C(C(=O)c1ccccc1)C(C)C(=C)C(=O)c1ccccc1	-9	2	-9	117*	-1
COc1ccc(CCNc2ncnc3sccc23)cc1OC	52	0	-58	111*	-1
O=C(N/N=C/c1c(O)ccc2ccccc12)c1[nH]ncc1Br	23	-2	25	103*	115*
CCOC(=O)N1CCN(S(=O)(=O)c2ccc(C(=O)N(CCN(C)C)c3nc4ccc(Cl)cc4s3)cc2)CC1	-2	-1	76*	2	2
O=C(NCCCNC(=O)c1cnccn1)c1cccc(F)c1	-8	0	-4	1	0
Cc1ccc(S(=O)(=O)N[C@@H](C)C(=O)N2CCC(C(=O)N[C@@H](Cc3ccccc3)C(=O)O)CC2)cc1	-11	-1	?	-4	.
CC(=O)c1c(C)[nH]c(C(=O)OCC(=O)Nc2ccc(C)cc2[N+](=O)[O-])c1C	-33	0	-4	123*	0
Cc1ccc(O)c(/C=N/NC(=O)c2[nH]ncc2Br)c1	-52	-6	-13	84*	7
c1ccc2nc(-c3ccc(N4CCOCC4)cc3)ccc2c1	-48	.	11	4	-7
O=C(N/N=C/c1ccc(O)cc1O)/C(=C/c1ccccc1)CCO	23	-1	6	85*	3
Cc1cc(C)c2nc(NNC(=O)c3ccc(S(=O)(=O)N4CCCCC4)cc3)sc2c1	7	0	50	71	1
CCn1c(C)c(C)c2cc(C(=O)N3CCc4ccccc4C3)ccc21	-4	-1	5	113*	3
SMILES	KLF5 inh	A1 inh	T cruzi repl	Beta cell apopt	HIF act
CC(Oc1ccc2ccc(=O)oc2c1)C(=O)NCCN1CCOCC1 (stereo unspecified)	-9	-1	-15	5	61*
COc1cc(/C=N/N=C(N)N)ccc1OCc1ccc(Cl)cc1	-77	0	87*	98*	-1
O=C(Nc1cccc(NC(=O)c2ccc(-c3cccc(Br)c3)o2)c1)c1ccco1	-8	1	55*	4	2
CCOC(=O)N1CCN(S(=O)(=O)c2ccc(C(=O)Nc3nc4c(s3)CC(C)CC4)cc2)CC1 (stereo unspecified)	-14	0	-5	38	0
C/C(=N\NC(=O)c1cc(-c2cccnc2)nc2ccccc12)c1ccccc1O	-12	-1	63*	86*	18*
CC(=O)c1cccc(OCc2cc(C(=O)NCCC3=CCCCC3)no2)c1	-121	-5	-1	1	0
COc1ccc(CC(NC(C)=O)C(=O)NC2CCN(C(=O)Nc3ccc(Cl)cc3)CC2)cc1OC (stereo unspecified)	-7	0	-3	-1	37*
COc1ccc(NC(=S)N2CCN(C)CC2)cc1	.	0	12	.	0
COc1ccc(CN2CC(=O)N(c3cc(Cl)ccc3OC)C2=S)cc1OC	0	1	-3	-4	0
CCCCCCCCCCOC(=O)Cn1c(COc2ccc(Cl)cc2)[n+](C)c2ccccc21	-21	1	48	122*	1
COc1cccc(C(=O)N2CCC(C(=O)NCc3ccc(C)cc3)CC2)c1	6	0	-2	.	0
CCOc1cccc(-c2nc3c(s2)CCc2onc(-c4cccc([N+](=O)[O-])c4)c2-3)c1	.	0	4	11	0
CC(Cc1ccco1)NC(=O)c1cccc(S(=O)(=O)N(C)C)c1 (stereo unspecified)	-72	1	-2	-1	1
COc1ccc(OCc2cccc(C(=O)NN)c2)cc1	-58	-2	4	-6	-11
Cn1ccnc1CN1CCCCC1C(=O)Nc1ccc(Oc2cccnc2)cc1 (stereo unspecified)	15	0	-8	.	3
CC1=CC(C)(C)N2C(=O)C3(C(C#N)=C(N)Oc4cc(C)oc(=O)c43)c3cc(C)cc1c32 (stereo unspecified)	-16	1	55*	-1	0
Cc1ccc(O)c(/C=N/NC(=O)C2=NNC(c3ccccc3)(c3ccccc3)C2)c1	8	.	.	.	.
C/C(=N\Nc1nc(C)cc(-c2ccccc2)n1)c1ccc(C)o1	-10	1	-4	20	1
CN(Cc1ccccc1)C(=O)c1[nH]cnc1C(=O)N[C@@H](Cc1ccccc1)C(=O)OC(C)(C)C	-23	2	-8	.	0
CC1(C)CC(=O)C(C2C3=C(CC(C)(C)CC3=O)Oc3c(Br)cc(Br)cc32)=C(O)C1 (stereo unspecified)	-23	-1	1	-5	-50
O=C(NCCCCc1ccccc1)c1ccc(F)cc1	.	-1	-17	5	0
COc1ccc2cc3cc(C(=O)N4CC(C)CC(C)C4)oc3nc2c1 (stereo unspecified)	-98	0	30	3	4
NC(=O)[C@@H]1CC2(CC(c3cccc(NC(=O)CC(c4ccccc4)c4ccccc4)c3)=NO2)CN1C(=O)c1ccc(Cl)cc1 (stereo partly specified)	.	1	57*	3	0
Cc1ccc(NC(=O)C(c2ccccc2)C2CCCC2)cc1 (stereo unspecified)	-45	.	29	.	0
CC(=O)c1ccc(OCc2cc(C(=O)N(C)CCOc3ccc(C)cc3)no2)cc1	-150	-3	15	-2	1
CCN(CC)S(=O)(=O)c1ccc2oc(C(=O)NC3CCCc4ccccc43)c(C)c2c1 (stereo unspecified)	-35	0	81*	9	-1
O=C(Nc1nc(-c2ccccn2)cs1)c1ccc(Br)s1	13	-2	1	85*	0
COc1cc(OC)cc(C(=O)NC(=S)N2CCCCC2c2cccnc2)c1 (stereo unspecified)	-1	0	62*	4	0
